What is called MIC is the least concentration at which growth counts as inhibited. As a reminder, the IC50 is the concentration that inhibits the measured activity by half. Read a high IC50 as lower potency.

Series [1] in a line: Drug accumulation in wild type Acinetobacter baumannii HUMC1 cultured in iron-limited RPMI medium supplemented with 10% FCS at 0.002 to 0.02 uM incubated for 10 mins by LC-MS/MS analysis. Type of series: ADME. The following applies: dose 0.002-0.02 µM. A digest of the protocol: (§1)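 5 mL of suspension was dosed from DMSO stocks (0.002–5 mM) and shaken at 150 rpm for 10 min at 37 °C. Cells were pelleted, washed, and lysed (sucrose/EDTA). LC-MS/MS MRM quantitation used caffeine-normalized standard curves in spiked lysate. Reported as amount per 5 mL; n≥2 independent replicates.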

Series [2] is described as follows: Drug accumulation in Acinetobacter baumannii HUMC1 harboring fhuE deletion mutant cultured in iron-rich CAMHB media at <0.02 uM incubated for 10 mins by LC-MS/MS analysis. Type of series: ADME. Particulars: BLD = below limit of detection. A digest of the protocol:
(§2)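 5 mL suspension dosed from DMSO stocks (0.002–5 mM), 10 min at 37 °C, 150 rpm. Cells pelleted, washed in TBS and sucrose buffers, lysed, extracted with formic acid/CH3CN/CH3OH. LC-MS/MS MRM quantification against spiked-matrix standards, caffeine internal standard. Reported as ng per 5 mL suspension; n ≥ 2 independent replicates, mean ± SEM.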

The nature of series [3]: Drug accumulation in periplasm of Acinetobacter baumannii HUMC1 cultured in iron-limited RPMI medium supplemented with 10% FCS measured per 5 ml of culture medium at 0.005 uM incubated for 10 mins by LC-MS/MS analysis. Format: ADME, subcellular. A digest of the protocol:
(§3)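 The periplasm was released by cold 0.5 mM MgSO4 shock. Cells were then sonicated and DNase-treated, and a 30000 g spin separated cytoplasm from the membrane pellet. Fractions were quantified by LC-MS/MS against standard curves. Reported as ng per 5 mL; n = 4 in duplicate.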

Series [4] has as its system Acinetobacter baumannii. In words: Antibacterial activity against Acinetobacter baumannii HUMC1 cultured in RPMI 1640 medium supplemented with 10% FCS assessed as bacterial growth inhibition incubated for 20 hrs by CLSI based microbroth dilution method. Format: functional. Particulars: Acinetobacter baumannii, HUMC1, 20 h, read-out: MIC; call rule not given here. The gist of the method: (§4)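 CLSI broth microdilution in RPMI 1640 + 10% FCS in place of CAMHB. Compounds in 2-fold dilution series; inoculum 5×10^5 CFU/mL. Plates held static at 35 °C for 20 h. MIC read visually as the lowest concentration with no visible growth. […] is the reciprocal of this MIC.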
In general terms: Dilution methods test growth across graded concentrations, often in twofold steps.

A short description of series [5]: Drug accumulation in Acinetobacter baumannii HUMC1 harboring fhuE deletion mutant cultured in iron-rich CAMHB media at 0.5 to 5 uM incubated for 10 mins by LC-MS/MS analysis. Format: ADME. Particulars: dose 0.5-5 µM. A digest of the protocol:
as §2

Series [6] in a line: Drug accumulation in cytoplasm of Acinetobacter baumannii HUMC1 cultured in iron-limited RPMI medium supplemented with 10% FCS measured per 5 ml of culture medium at 0.005 uM incubated for 10 mins by LC-MS/MS analysis. Format: ADME, subcellular. A digest of the protocol:
as §3

The nature of series [7]: Drug accumulation in Acinetobacter baumannii HUMC1 harboring fhuE deletion mutant cultured in iron-limited RPMI medium supplemented with 10% FCS at <0.02 uM incubated for 10 mins by LC-MS/MS analysis. Format: ADME. The following applies: BLD = below limit of detection. The gist of the method:
as §2

The nature of series [8]: Drug accumulation in cytoplasm of Acinetobacter baumannii HUMC1 cultured in iron-limited RPMI medium supplemented with 10% FCS at 0.005 uM incubated for 10 mins by LC-MS/MS analysis. Format: ADME, subcellular. A digest of the protocol: as §3
Series [9] has as its system Acinetobacter baumannii. In words: Antibacterial activity against Acinetobacter baumannii HUMC1 harboring FhuE deletion mutant assessed as bacterial growth inhibition incubated for 20 hrs by CLSI based microbroth dilution method. Type of series: functional. The gist of the method: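 Microbroth dilution per CLSI in RPMI 1640 + 10% FCS (in place of CAMHB). Compounds as 2-fold serial dilutions; inoculum 5×10^5 CFU/mL of previously described HUMC1-derived mutant strains. Incubated static at 35 °C for 20 h. MIC read visually as lowest concentration preventing visible growth.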

A short description of series [10]: Drug accumulation in Acinetobacter baumannii HUMC1 cultured in iron-limited RPMI medium supplemented with 10% FCS measured per 5 ml of culture medium at 0.05 uM incubated for 10 mins by LC-MS/MS analysis. Type of series: ADME. The gist of the method:
as §1

The test system of series [11] is Staphylococcus aureus. Kind of series: Antibacterial activity against Staphylococcus aureus USA300 UAMS-1625 assessed as bacterial growth inhibition incubated for 20 hrs by CLSI based microbroth dilution method. Type of series: functional. The gist of the method:
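CLSI broth microdilution in CAMHB against S. aureus USA300 UAMS-1625. Compounds in 2-fold dilution series; inoculum 5×10^5 CFU/mL. Incubated without shaking at 35 °C for 20 h. MIC read visually as the lowest concentration preventing visible growth. Fold changes are relative to the rifabutin MIC.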

Series [12] can be described thus: Drug accumulation in Acinetobacter baumannii HUMC1 harboring fhuE deletion mutant cultured in iron-limited RPMI medium supplemented with 10% FCS at 0.5 to 5 uM incubated for 10 mins by LC-MS/MS analysis. Type of series: ADME. The following applies: dose 0.5-5 µM. A digest of the protocol:
as §2

The test system of series [13] is Acinetobacter baumannii. Kind of series: Antibacterial activity against Acinetobacter baumannii HUMC1 cultured in iron-limited RPMI medium supplemented with 10% FCS assessed as inverse MIC incubated for 20 hrs by CLSI based microbroth dilution method. Type of series: functional. A digest of the protocol:
as §4

Series [14] can be described thus: Drug accumulation in Acinetobacter baumannii HUMC1 cultured in iron-limited RPMI medium supplemented with 10% FCS measured per 5 ml of culture medium at 0.005 uM incubated for 10 mins by LC-MS/MS analysis. Format: ADME. A digest of the protocol:
as §3

The nature of series [15]: Drug accumulation in periplasm of Acinetobacter baumannii HUMC1 cultured in iron-limited RPMI medium supplemented with 10% FCS at 0.005 uM incubated for 10 mins by LC-MS/MS analysis. Format: ADME, subcellular. A digest of the protocol: as §3
Series [16] in a line: Drug accumulation in wild type Acinetobacter baumannii HUMC1 cultured in iron-rich CAMHB media at >=0.05 uM incubated for 10 mins by LC-MS/MS analysis. Type of series: ADME. A digest of the protocol:
as §1

A short description of series [17]: Inhibition of transcription in Acinetobacter baumannii HUMC1 using pVT784 as reporter plasmid preincubated for 30 mins followed by reporter plasmid addition and measured after 60 mins by Nano-Glo luciferase assay. Type of series: functional. A digest of the protocol: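 Cell-free transcription/translation used A. baumannii HUMC1 extract at 1.2 mg/mL, with extract from 2xYT+P culture after a run-off step and dialysis at pH 8.2. Compound was preincubated with extract for 30 min on ice. Reporter plasmid (0.5 nM) was then added and luminescence read after 60 min at 25 °C. Compounds were tested at 8 to 0.002 mg/L in triplicate. IC50 was fit from no-compound-normalized signal.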

Series [18] is described as follows: Drug accumulation in membrane of Acinetobacter baumannii HUMC1 cultured in iron-limited RPMI medium supplemented with 10% FCS at 0.005 uM incubated for 10 mins by LC-MS/MS analysis. Type of series: ADME, cell membranes. A digest of the protocol:
as §3

Series [19] in a line: Drug accumulation in membrane of Acinetobacter baumannii HUMC1 cultured in iron-limited RPMI medium supplemented with 10% FCS measured per 5 ml of culture medium at 0.005 uM incubated for 10 mins by LC-MS/MS analysis. Format: ADME, cell membranes. The gist of the method:
as §3

Structures are written as SMILES. ≈ marks a conversion by molar mass, not a printed value.

For the compound `CO[C@H]1/C=C/O[C@@]2(C)Oc3c(C)c(O)c4c(c3C2=O)C2=NC3(CCN(CC(C)C)CC3)NC2=C(NC(=O)/C(C)=C\C=C\[C@H](C)[C@H](O)[C@@H](C)[C@@H](O)[C@@H](C)[C@H](OC(C)=O)[C@@H]1C)C4=O` [RIFABUTIN], the Drug uptake result in [1] was “Active”; in series [2], “Bld”; in [3], 2.66 ng; in series [5], “Active”; in [6], 0.02 ng; in series [7], “Bld”. For the same compound, the Drug uptake is 79% in series [8]; 36.08 pmol in [10]; “Active” in series [12]; 12.44 ng in [14]; under 1% in series [15]; “Active” in [16]. Also, the Drug uptake in [18] was determined as 20%; in [19], 0.69 ng. Besides, the minimum inhibitory concentration (MIC) in series [4] came to 0.001 µg/mL (≈ 0.00118 µM); in [9], 0.5 µg/mL (≈ 0.59 µM); in [11], 0.016 µg/mL (≈ 0.0189 µM). For the same compound, in [13], the 1/MIC is on record as 1000 L/mg. In addition, the concentration for half-maximal inhibition (IC50) in series [17] is 0.07 µg/mL (≈ 0.0826 µM).

The record behind these values is ChEMBL document CHEMBL5346932, “Structure-activity relationships of actively FhuE transported rifabutin derivatives with potent activity against Acinetobacter baumannii” (Eur J Med Chem, 2023).
